From ChEMBL document CHEMBL3526048, “In vitro metabolism of rivoglitazone, a novel peroxisome proliferator-activated receptor γ agonist, in rat, monkey, and human liver microsomes and freshly isolated hepatocytes” (Drug Metab Dispos, 2011)

Tests used:
[1] = Retention time of the compound by LC-MS/MS analysis; type: physicochemical
Method in brief: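 LC-MS/MS used a YMC-Pack ODS-A column (1.5 × 150 mm, 5 μm) at 30°C, 0.1 ml/min. Mobile phase was water and acetonitrile, each with 0.01% TFA. Gradient: 12→60% B over 30 min, →90% B over 5 min, hold 5 min. Detection was UV 220 nm with positive ESI Q-TOF (capillary 3300 V, cone 45 V), collision energy 20 eV and xenon as collision gas.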

[2] = tested on: Hepatocyte; experiment: Drug level in human hepatocytes treated with [14C]-rivoglitazone at 30 uM after 3 hrs by radio-HPLC/LC-MS/MS analysis in presence of UDPGA, UDPGA/SAM and NADPH-generating system; type: ADME, cell-based
[3] = target: Cytochrome P450 2C9 (Homo sapiens, UniProt P11712); experiment: Activity of human CYP2C9 expressed in microsomes isolated from baculovirus infected insect cell assessed as enzyme-mediated (2S,3S,4S,5R,6R)-3,4,5-trihydroxy-6-(5-(4-((6-methoxy-1-methyl-1H-benzo[d]imidazol-2-yl)methoxy)benzyl)-2,4-dioxothiazolidin-3-yl)tetrahydro-2H-pyran-2-carboxylic acid formation at 20 uM after 2 hrs by radio-HPLC/LC-MS/MS analysis in presence of UDPGA and UDPGA/SAM; type: ADME
[4] = Drug metabolism in monkey hepatocytes assessed as formation of (2S,3S,4S,5R,6R)-6-((1-carboxy-2-(4-((6-methoxy-1-methyl-1H-benzo[d]imidazol-2-yl)methoxy)phenyl)ethylthio)carbonylamino)-3,4,5-trihydroxytetrahydro-2H-pyran-2-carboxylic acid at 30 uM after 3 hrs by radio-HPLC/LC-MS/MS analysis in presence of UDPGA and UDPGA/SAM; details: cynomolgus monkey
[5] = Drug metabolism in rat hepatocytes assessed as formation of 3-(4-((6-methoxy-1-methyl-1H-benzo[d]imidazol-2-yl)methoxy)phenyl)-2-(methylsulfonyl)propanamide at 30 uM after 3 hrs by radio-HPLC/LC-MS/MS analysis in presence of NADPH-generating system/SAM; type: ADME, cell-based, Hepatocyte
[6] = target: T1, Cytochrome P450 2C8 (Homo sapiens, UniProt P10632); experiment: Activity of human CYP2C8 expressed in microsomes isolated from baculovirus infected insect cell assessed as enzyme-mediated 2-((4-((2,4-dioxothiazolidin-5-yl)methyl)phenoxy)methyl)-1-methyl-1H-benzo[d]imidazol-6-yl hydrogen sulfate formation at 20 uM after 2 hrs by radio-HPLC/LC-MS/MS analysis; type: ADME
T1 sequence (P10632 whole entry): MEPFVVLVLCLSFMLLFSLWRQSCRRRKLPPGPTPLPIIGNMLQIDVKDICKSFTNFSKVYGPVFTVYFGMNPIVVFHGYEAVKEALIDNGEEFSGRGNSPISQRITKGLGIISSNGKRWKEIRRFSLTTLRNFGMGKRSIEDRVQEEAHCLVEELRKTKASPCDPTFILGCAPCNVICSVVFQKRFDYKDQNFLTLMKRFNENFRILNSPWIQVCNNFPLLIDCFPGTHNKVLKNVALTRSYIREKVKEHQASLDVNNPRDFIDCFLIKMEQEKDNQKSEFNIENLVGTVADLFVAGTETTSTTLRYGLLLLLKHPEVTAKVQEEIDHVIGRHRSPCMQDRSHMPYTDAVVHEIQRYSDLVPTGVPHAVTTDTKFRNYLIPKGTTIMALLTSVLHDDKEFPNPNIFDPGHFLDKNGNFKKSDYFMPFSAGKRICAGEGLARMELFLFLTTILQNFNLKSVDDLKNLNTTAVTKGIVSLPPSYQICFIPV
Method in brief: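 Baculovirus/insect-cell microsomes expressing single human CYPs, 1 mg/ml protein, with 50 mM potassium phosphate (pH 7.4) or 100 mM Tris-HCl (pH 7.5). NADPH-generating system: 2 mM NADP⁺, 20 mM glucose 6-phosphate, 2 units/ml G6PDH, 10 mM MgCl₂. [¹⁴C]rivoglitazone at 20 μM, 2 h at 37°C with shaking. Control used insect-cell control supersomes. Stopped with acetonitrile; supernatant concentrated under nitrogen; metabolites analysed by radio-HPLC, LC-MS and LC-MS/MS.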

[7] = target: T2, UDP-glucuronosyltransferase 2B7 (Homo sapiens, UniProt P16662); experiment: Activity of human UGT2B7 expressed in microsomes isolated from baculovirus infected insect cell assessed as enzyme-mediated 5-hydroxy-5-(4-((6-methoxy-1-methyl-1H-benzo[d]imidazol-2-yl)methoxy)benzyl)thiazolidine-2,4-dione formation at 20 uM after 4 hrs by radio-HPLC/LC-MS/MS analysis in presence of NADPH-generating system and NADPH-generating system/SAM in presence of UDPGA and UDPGA/SAM; type: ADME
T2 sequence (P16662 whole entry): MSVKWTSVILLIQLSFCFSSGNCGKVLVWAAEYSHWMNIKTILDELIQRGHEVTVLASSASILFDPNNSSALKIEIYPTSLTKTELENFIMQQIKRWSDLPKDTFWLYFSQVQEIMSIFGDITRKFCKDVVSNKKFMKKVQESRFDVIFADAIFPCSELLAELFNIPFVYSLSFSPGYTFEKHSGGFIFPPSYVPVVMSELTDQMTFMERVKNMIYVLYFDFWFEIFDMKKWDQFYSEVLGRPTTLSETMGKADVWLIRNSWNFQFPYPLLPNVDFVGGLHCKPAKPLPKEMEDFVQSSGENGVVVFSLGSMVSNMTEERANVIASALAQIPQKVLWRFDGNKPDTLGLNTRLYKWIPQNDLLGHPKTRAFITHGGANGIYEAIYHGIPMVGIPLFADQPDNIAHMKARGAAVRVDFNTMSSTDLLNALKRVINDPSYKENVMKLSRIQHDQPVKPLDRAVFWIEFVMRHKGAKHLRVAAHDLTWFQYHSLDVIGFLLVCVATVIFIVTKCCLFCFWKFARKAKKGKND

[8] = Drug metabolism in monkey hepatocytes assessed as formation of 5-hydroxy-5-(4-((6-methoxy-1-methyl-1H-benzo[d]imidazol-2-yl)methoxy)benzyl)thiazolidine-2,4-dione at 30 uM after 3 hrs by radio-HPLC/LC-MS/MS analysis in presence of NADPH-generating system and NADPH-generating system/SAM; details: cynomolgus monkey
[9] = target: T3, Cytochrome P450 1A2 (Homo sapiens, UniProt P05177); experiment: Activity of human CYP1A2 expressed in microsomes isolated from baculovirus infected insect cell assessed as enzyme-mediated 3-(4-((6-methoxy-1-methyl-1H-benzo[d]imidazol-2-yl)methoxy)phenyl)-2-(methylthio)propanoic acid formation at 20 uM after 2 hrs by radio-HPLC/LC-MS/MS analysis in presence of NADPH-generating system/SAM and UDPGA/SAM; type: ADME
T3 sequence (P05177 whole entry): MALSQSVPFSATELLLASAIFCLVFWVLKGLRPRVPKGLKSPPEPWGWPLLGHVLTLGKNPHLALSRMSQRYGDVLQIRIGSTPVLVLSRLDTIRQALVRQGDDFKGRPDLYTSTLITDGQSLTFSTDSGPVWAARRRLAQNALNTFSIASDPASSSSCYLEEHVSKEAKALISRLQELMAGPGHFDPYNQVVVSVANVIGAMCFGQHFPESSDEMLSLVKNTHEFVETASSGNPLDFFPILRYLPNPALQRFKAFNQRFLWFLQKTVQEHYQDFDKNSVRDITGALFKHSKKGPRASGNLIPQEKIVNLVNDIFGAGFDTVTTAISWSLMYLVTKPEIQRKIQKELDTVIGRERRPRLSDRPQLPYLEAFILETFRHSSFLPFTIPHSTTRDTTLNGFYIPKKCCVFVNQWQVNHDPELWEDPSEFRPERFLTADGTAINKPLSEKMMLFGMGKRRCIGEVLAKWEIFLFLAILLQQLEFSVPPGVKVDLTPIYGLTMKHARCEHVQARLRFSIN

Sequence of Cytochrome P450 2C9 (P11712 whole entry): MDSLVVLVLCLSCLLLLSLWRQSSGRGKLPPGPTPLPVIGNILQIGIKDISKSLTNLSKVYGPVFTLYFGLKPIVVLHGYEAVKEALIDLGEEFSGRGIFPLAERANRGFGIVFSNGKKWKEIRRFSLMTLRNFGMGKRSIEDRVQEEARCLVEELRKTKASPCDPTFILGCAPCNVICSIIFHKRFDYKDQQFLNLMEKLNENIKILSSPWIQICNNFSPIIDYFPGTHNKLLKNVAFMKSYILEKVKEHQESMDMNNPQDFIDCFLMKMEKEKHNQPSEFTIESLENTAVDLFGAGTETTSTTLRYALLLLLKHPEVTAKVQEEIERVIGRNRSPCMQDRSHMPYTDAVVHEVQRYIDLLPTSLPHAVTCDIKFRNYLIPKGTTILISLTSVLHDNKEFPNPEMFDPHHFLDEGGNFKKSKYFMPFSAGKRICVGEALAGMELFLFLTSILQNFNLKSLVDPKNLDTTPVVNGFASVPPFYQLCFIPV

SMILES | Retention_time [1] [min] | Drug metabolism [2] | Drug metabolism [3] | Drug metabolism [4] | Drug metabolism [5] | Drug metabolism [6] | Drug metabolism [7] | Drug metabolism [8] | Drug metabolism [9]
COc1ccc2nc(COc3ccc(CC(S)C(=O)O)cc3)n(C)c2c1 (centres undefined) | 23.9 | metabolite_not_detected |  |  |  |  |  |  | 
COc1ccc2nc(COc3ccc(C[14CH]4SC(=O)NC4=O)cc3)n(C)c2c1.Cl (racemic) |  |  | metabolite_not_detected | metabolite_detected | metabolite_detected | metabolite_not_detected | metabolite_not_detected | metabolite_detected | metabolite_not_detected
